# According to ChEMBL document CHEMBL1275345, “Pyrazolo[1',5':1,6]pyrimido[4,5-d]pyridazin-4(3H)-ones as selective human A(1) adenosine receptor ligands” (Bioorg Med Chem, 2010):
# Tests used:
# [1] = target: T1, Adenosine receptor A2b (Homo sapiens) (UniProt P29275); assay: Displacement of [3H]DPCPX from human adenosine A2b receptor expressed in HEK293 cells at 10 uM after 30 mins; type: cell-based
# T1 sequence (whole entry): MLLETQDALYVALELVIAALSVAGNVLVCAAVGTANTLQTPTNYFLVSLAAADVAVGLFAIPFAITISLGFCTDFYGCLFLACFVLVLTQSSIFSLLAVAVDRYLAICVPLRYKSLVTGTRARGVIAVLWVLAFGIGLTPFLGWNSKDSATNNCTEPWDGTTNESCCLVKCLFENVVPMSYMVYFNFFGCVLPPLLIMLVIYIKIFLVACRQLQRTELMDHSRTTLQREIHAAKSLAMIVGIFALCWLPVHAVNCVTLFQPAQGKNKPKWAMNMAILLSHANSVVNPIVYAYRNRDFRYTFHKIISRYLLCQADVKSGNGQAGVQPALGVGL
# Outline: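 Human A2B receptor expressed in HEK-293 cells, with displacement of [3H]DPCPX. Incubated at 25 °C for 30 min, then filtered and counted by beta scintillation. Reported as Ki (nM) or percentage inhibition at the single test concentration. Means of four independent assays, each run in triplicate.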
# Adenosine receptor A3 [2] = target: T2, Adenosine receptor A3 (Homo sapiens, UniProt P0DMS8); assay: Displacement of [3H]NECA from human adenosine A3 receptor expressed in HeLa cells after 180 mins; type: cell-based
# T2 sequence (P0DMS8 whole entry): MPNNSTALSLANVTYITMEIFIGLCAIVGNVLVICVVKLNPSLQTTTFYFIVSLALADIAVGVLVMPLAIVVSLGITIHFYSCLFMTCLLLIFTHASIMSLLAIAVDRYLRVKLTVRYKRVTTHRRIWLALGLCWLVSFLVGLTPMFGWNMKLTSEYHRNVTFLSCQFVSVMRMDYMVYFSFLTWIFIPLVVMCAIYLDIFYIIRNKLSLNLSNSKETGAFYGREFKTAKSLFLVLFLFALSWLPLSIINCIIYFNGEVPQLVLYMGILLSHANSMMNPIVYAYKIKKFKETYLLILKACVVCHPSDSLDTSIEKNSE
# Outline: (§1)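 HeLa cells expressing human A3 receptor, with displacement of [3H]NECA. Incubated at 25 °C for 180 min, then filtered and counted by beta scintillation. Ki (nM) or percentage inhibition at the single test concentration. Means of four assays, each in triplicate.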
# Adenosine receptor A2a [3] = target: T3, Adenosine receptor A2a (Homo sapiens, UniProt P29274); assay: Displacement of [3H]ZM241385 from human adenosine A2a receptor expressed in HeLa cells at 10 uM after 30 mins; type: cell-based
# T3 sequence (P29274 whole entry): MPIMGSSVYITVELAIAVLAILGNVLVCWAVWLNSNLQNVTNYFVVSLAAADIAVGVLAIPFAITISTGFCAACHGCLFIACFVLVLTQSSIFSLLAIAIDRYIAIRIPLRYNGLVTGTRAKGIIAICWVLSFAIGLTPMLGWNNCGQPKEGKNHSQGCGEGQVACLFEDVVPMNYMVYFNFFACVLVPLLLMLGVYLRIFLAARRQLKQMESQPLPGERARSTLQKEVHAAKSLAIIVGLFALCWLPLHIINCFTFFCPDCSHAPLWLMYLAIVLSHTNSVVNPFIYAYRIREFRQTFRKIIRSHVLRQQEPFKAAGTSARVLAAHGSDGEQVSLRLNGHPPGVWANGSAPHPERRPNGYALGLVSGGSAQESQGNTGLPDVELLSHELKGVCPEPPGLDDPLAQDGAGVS
# Outline: (§2)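 [3H]ZM241385 specific binding in HeLa cells expressing human A2A receptor. Incubation at 25 °C for 30 min, followed by filtration and beta scintillation counting. Output is Ki (nM) or % inhibition at the single test concentration. Values are means of four separate assays, each performed in triplicate.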
# Adenosine receptor A1 = target: T4, Adenosine receptor A1 (Homo sapiens, UniProt P30542); assay: Displacement of [3H]DPCPX from human adenosine A1 receptor expressed in CHO-A1 cells after 60 mins; type: cell-based
# T4 sequence (P30542 whole entry): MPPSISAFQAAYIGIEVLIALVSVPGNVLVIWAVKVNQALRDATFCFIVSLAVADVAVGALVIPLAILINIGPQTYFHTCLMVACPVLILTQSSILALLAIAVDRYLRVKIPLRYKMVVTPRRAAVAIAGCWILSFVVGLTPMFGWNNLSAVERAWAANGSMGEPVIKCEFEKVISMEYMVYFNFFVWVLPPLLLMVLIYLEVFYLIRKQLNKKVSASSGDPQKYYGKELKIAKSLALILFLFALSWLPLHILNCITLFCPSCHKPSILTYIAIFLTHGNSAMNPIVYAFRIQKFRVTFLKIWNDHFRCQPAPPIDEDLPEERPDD
# Outline: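 Competition binding on membranes from CHO cells expressing human A1 receptor, labelled with 2 nM [3H]DPCPX. Non-specific binding defined with (R)-PIA. Incubation at 25 °C for 60 min, then filtration and beta scintillation counting. Result given as Ki (nM) or % inhibition at the single test concentration. Means of four separate assays, each in triplicate.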
# Adenosine receptor A3 [4] = target: T5, Adenosine receptor A3 (Bos taurus, UniProt Q0VC81); assay: Binding affinity to bovine adenosine A3 receptor
# T5 sequence (Q0VC81 whole entry): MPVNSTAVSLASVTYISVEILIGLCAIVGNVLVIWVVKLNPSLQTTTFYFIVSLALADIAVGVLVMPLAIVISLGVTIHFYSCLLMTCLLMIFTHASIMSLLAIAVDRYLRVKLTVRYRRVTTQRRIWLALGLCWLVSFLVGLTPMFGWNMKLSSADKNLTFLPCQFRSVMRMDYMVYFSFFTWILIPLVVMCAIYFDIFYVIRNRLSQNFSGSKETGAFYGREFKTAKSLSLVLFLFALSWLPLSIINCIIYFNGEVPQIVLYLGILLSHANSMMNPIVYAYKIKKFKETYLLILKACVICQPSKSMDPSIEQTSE
# [5] = Binding affinity to bovine adenosine A2a receptor; parameters: species or system Bos taurus
# [6] = target: T6, Adenosine receptor A3 (Homo sapiens) (UniProt P0DMS8); assay: Displacement of [3H]NECA from human adenosine A3 receptor expressed in HeLa cells at 10 uM after 180 mins; type: cell-based; outline: as §1
# T6 sequence (whole entry): T2 sequence (P0DMS8 whole entry)
# Adenosine receptor A2b [7] = target: T7, Adenosine receptor A2b (Homo sapiens, UniProt P29275); assay: Displacement of [3H]DPCPX from human adenosine A2b receptor expressed in HEK293 cells after 30 mins; type: cell-based
# T7 sequence (P29275 whole entry): T1 sequence (whole entry)
# [8] = Binding affinity to human adenosine A2 receptor
# Adenosine receptor A2a [9] = target: T3, Adenosine receptor A2a; assay: Displacement of [3H]ZM241385 from human adenosine A2a receptor expressed in HeLa cells after 30 mins; type: cell-based; outline: as §2
# Homo sapiens [10] = species: Homo sapiens; assay: Selectivity ratio of Ki for human adenosine A2a receptor to Ki for human A1 receptor
# Homo sapiens [11] = species: Homo sapiens; assay: Selectivity ratio of Ki for human adenosine A2b receptor to Ki for human A1 receptor
# Adenosine receptor A2b [12] = target: T7, Adenosine receptor A2b; assay: Binding affinity to human adenosine A2b receptor
# Outline: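 Competition binding on human A2B receptors expressed in HEK-293 cells, displacing [3H]DPCPX. Bound radioactivity was separated by filtration and counted by beta scintillation. Values are means of four separate assays, each run in triplicate.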
# Bos taurus = species: Bos taurus; assay: Binding affinity to bovine adenosine A2a receptor at 34 uM
# [13] = target: T8, Adenosine receptor A1 (Bos taurus) (UniProt P28190); assay: Binding affinity to bovine adenosine A1 receptor at 34 uM
# T8 sequence (whole entry): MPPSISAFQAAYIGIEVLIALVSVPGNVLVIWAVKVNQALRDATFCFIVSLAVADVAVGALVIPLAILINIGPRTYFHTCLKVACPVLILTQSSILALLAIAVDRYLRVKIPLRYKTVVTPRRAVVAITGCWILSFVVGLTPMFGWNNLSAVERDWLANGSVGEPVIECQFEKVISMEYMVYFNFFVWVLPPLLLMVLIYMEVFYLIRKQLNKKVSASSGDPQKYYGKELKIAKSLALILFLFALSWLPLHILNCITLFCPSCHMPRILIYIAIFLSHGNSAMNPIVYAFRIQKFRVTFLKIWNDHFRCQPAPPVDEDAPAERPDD
structure (smiles),measurement,setting,value
Cc1nn(C(C)c2ccccc2)c(=O)c2nc(C)n3nc(-c4ccccc4)cc3c12 (configuration not stated),inhibition,[1],< 50%
same,Ki,Adenosine receptor A3 [2],4.73 µM
same,inhibition,Adenosine receptor A2a [3],< 50%
same,Ki,Adenosine receptor A1,3.08 µM
O=c1c(-c2ccccc2)nnc2n(-c3ccccc3)c3ccccc3n12,Ki,Adenosine receptor A3 [4],> 1 µM
same,Ki,[5],> 10 µM
Cc1nn(Cc2ccccc2)c(=O)c2ncn3nc(-c4ccccc4)cc3c12,inhibition,[6],< 50%
same,inhibition,Adenosine receptor A2a [3],< 50%
same,Ki,Adenosine receptor A2b [7],7.56 µM
same,Ki,Adenosine receptor A1,0.104 µM
O=C(Cc1cccc2ccccc12)Nc1nc2nn(CCCc3ccccc3)cc2c2nc(-c3ccco3)nn12,Ki,Adenosine receptor A3 [4],0.3 µM
same,Ki,[8],0.8 µM
Cc1nn(Cc2ccccc2)c(=O)c2ncn3nc(-c4ccsc4)cc3c12,inhibition,[6],< 50%
same,Ki,Adenosine receptor A2a [9],7.36 µM
same,fold change (FC),Homo sapiens [10],90
same,fold change (FC),Homo sapiens [11],56
same,Ki,Adenosine receptor A2b [7],4.65 µM
same,Ki,Adenosine receptor A1,0.0853 µM
COc1ccc(CCCn2ncc3c2nc(N)n2nc(-c4ccco4)nc32)cc1,Ki,Adenosine receptor A3 [4],> 10 µM
same,Ki,Adenosine receptor A2b [12],> 10 µM
COc1ccc(-c2nc3c(O)nc4ccccc4n3n2)cc1,inhibition,Bos taurus,8.7%
same,inhibition,[13],0%
